{"source": "paper PMC3394096", "about": "(Investigational New Drugs, 2011)", "key": {"Ca125 antigen": {"test_system": "Ca125 antigen", "assay": "Phase I serum Ca125 antigen", "type": "in vivo, human", "details": "ovarian cancer patient with prolonged stable disease"}, "A2780 (ovarian cancer)": {"test_system": "A2780 (ovarian cancer)", "details": "cited from earlier work"}, "other kinesins": {"test_system": "other kinesins", "details": "background statement, ref not given; cited from earlier work"}, "xenograft tumors": {"test_system": "xenograft tumors", "details": "mice, multi-dose regimen; background statement, ref not given; cited from earlier work"}, "HCT116 (colon cancer)": {"test_system": "HCT116 (colon cancer)", "details": "cited from earlier work"}, "[1]": {"assay": "Phase I plasma pharmacokinetics, 24-hour continuous IV infusion", "type": "in vivo, human", "how_it_was_run": "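Test compound given to patients as a 24 h continuous IV infusion in 21-day cycles. Plasma sampled predose, at 1, 3, 6, 12, 16 and 24 h, then at 24.5–96 h from infusion start. Extraction used pH 10.7 carbonate buffer with MTBE:hexane, then HPLC-MS/MS in positive ion mode; standard curve 1–200 ng/mL. t1/2 from an unweighted single-exponential fit to the log-linear terminal phase. AUC(0-∞) by linear up/log down with extrapolation. Clearance calculated as dose/AUC.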"}, "KSP": {"test_system": "KSP", "details": "read-out: IC50 (KSP); background statement, ref not given; cited from earlier work"}, "[2]": {"assay": "Phase I safety, dose-limiting toxicity and maximum tolerated dose", "type": "in vivo, human"}, "solid tumors": {"test_system": "solid tumors", "assay": "Phase I tumor response", "type": "in vivo, human", "how_it_was_run": "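Patients with measurable taxane-resistant solid tumors received a 24 h continuous IV infusion every 21 days, with serial radiologic assessments. At baseline, longest diameters were summed for up to five lesions per organ and ten in total. Lesions had to measure ≥20 mm by conventional techniques or ≥10 mm by spiral CT. Response and progression were graded by RECIST v1.0.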"}, "[3]": {"assay": "Phase I urinary recovery of unchanged drug", "type": "in vivo, human", "details": "on average, at the highest dose levels", "how_it_was_run": "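Urine collected during the 24 h infusion at 0–4, 4–8, 8–12 and 12–24 h, then at 24–28, 28–32, 32–36 and 36–48 h from infusion start. Unchanged test compound concentration and urine volume per interval gave total urinary recovery as percentage of dose. Calculated for subjects at the highest dose levels.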"}, "KB-3-1 (cervical cancer)": {"test_system": "KB-3-1 (cervical cancer)", "details": "cited from earlier work"}, "[4]": {"test_system": "human ovarian carcinoma cells", "details": "treated human ovarian carcinoma cells; cited from earlier work"}, "[5]": {"details": "12 mg/m^2/24 h, treatment-related, all cycles (n=47)"}, "[6]": {"details": "17 mg/m^2/24 h, treatment-related, all cycles (n=47)"}, "[7]": {"details": "24 mg/m^2/24 h, treatment-related, all cycles (n=47)"}, "[8]": {"details": "48 mg/m^2/24 h, treatment-related, all cycles (n=47)"}}, "note": "“Also recorded” adds a separate entry of the source. Marks after values point to notes of the source that are not given here."}
{"smiles": "CN1CC[C@H](N(C)C(=O)N2CC(c3cc(F)ccc3F)=C[C@@]2(CO)c2ccccc2)[C@H](F)C1", "note": "[MK-0731, (2S)-4-(2,5-difluorophenyl)-n-[(3R,4S)-3-fluoro-1-methylpiperidin-4-yl]-2-(hydroxymethyl)-N-methyl-2-phenyl-2,5-dihydro-1H-pyrrole-1-carboxamide]", "values": [{"measurement": "levels of the Ca125 antigen", "setting": "Ca125 antigen", "result": "No decreases"}, {"measurement": "proliferation", "setting": "A2780 (ovarian cancer)", "result": "inhibits proliferation"}, {"measurement": "selectivity for KSP compared with other kinesins", "setting": "other kinesins", "result": "> 20,000 fold"}, {"measurement": "growth of xenograft tumors", "setting": "xenograft tumors", "result": "inhibited to a similar degree"}, {"measurement": "proliferation", "setting": "HCT116 (colon cancer)", "result": "inhibits proliferation"}, {"measurement": "dose dependence of end of infusion concentrations and AUC", "setting": "[1]; 6 to 48 mg/m^2/24 h", "result": "increase approximately dose proportionally; also recorded: increased approximately proportionately to the dose administered"}, {"measurement": "AUC (±SD)", "setting": "[1]; at the MTD (17 mg/m^2/24 h)", "result": "10.5 (±7.3) μM × hour"}, {"measurement": "clearance (±SD)", "setting": "[1]; at the MTD (17 mg/m^2/24 h)", "result": 153, "unit": "mL/min"}, {"measurement": "IC50", "setting": "KSP", "result": 2.2, "unit": "nM"}, {"measurement": "toxicities, part 1", "setting": "[2]; 12 mg/m^2", "result": "no further toxicities were observed"}, {"measurement": "Leukopenia, Grade 2, %", "setting": "[2]; [5]", "result": 2.1, "unit": "%"}, {"measurement": "Neutropenia, Grade 2, %", "setting": "[2]; [5]", "result": 2.1, "unit": "%"}, {"measurement": "Vomiting, Grade 2, %", "setting": "[2]; [5]", "result": 2.1, "unit": "%"}, {"measurement": "DLT, part 1", "setting": "[2]; 17 mg/m^2, six patients", "result": "none experienced DLT"}, {"measurement": "DLTs, part 2", "setting": "[2]; 17 mg/m^2/24 h, 22 patients", "result": "no DLTs"}, {"measurement": "Hypophosphatemia, Grade 2, %", "setting": "[2]; [6]", "result": 2.1, "unit": "%"}, {"measurement": "Leukopenia, Grade 3, %", "setting": "[2]; [6]", "result": 2.1, "unit": "%"}, {"measurement": "Thrombocytopenia, Grade 2, %", "setting": "[2]; [6]", "result": 2.1, "unit": "%"}, {"measurement": "Leukopenia, Grade 2, %", "setting": "[2]; [7]", "result": 2.1, "unit": "%"}, {"measurement": "Neutropenia, Grade 2, %", "setting": "[2]; [7]", "result": 2.1, "unit": "%"}, {"measurement": "Neutropenia, Grade 3, %", "setting": "[2]; [7]", "result": 2.1, "unit": "%"}, {"measurement": "Hyperglycemia, Grade 3, %", "setting": "[2]; [8]", "result": 2.1, "unit": "%"}, {"measurement": "Hypocalcemia, Grade 2, %", "setting": "[2]; [8]", "result": 2.1, "unit": "%"}, {"measurement": "Hypophosphatemia, Grade 2, %", "setting": "[2]; [8]", "result": 2.1, "unit": "%"}, {"measurement": "Leukopenia, Grade 2, %", "setting": "[2]; [8]", "result": 2.1, "unit": "%"}, {"measurement": "Leukopenia, Grade 3, %", "setting": "[2]; [8]", "result": 2.1, "unit": "%"}, {"measurement": "Mucosal Inflammation, Grade 2, %", "setting": "[2]; [8]", "result": 2.1, "unit": "%"}, {"measurement": "Nausea, Grade 3, %", "setting": "[2]; [8]", "result": 2.1, "unit": "%"}, {"measurement": "Thrombocytopenia, Grade 2, %", "setting": "[2]; [8]", "result": 2.1, "unit": "%"}, {"measurement": "Vomiting, Grade 3, %", "setting": "[2]; [8]", "result": 2.1, "unit": "%"}, {"measurement": "maximum tolerated dose", "setting": "[2]; 24-hour IV infusion, 21-day cycles", "result": 17, "unit": "mg/m^2"}, {"measurement": "neuropathy", "setting": "[2]; all doses", "result": "without the development of neuropathy"}, {"measurement": "Number of cycles, patient with stable disease", "setting": "solid tumors; 17 mg/m^2/24 h, non-small cell lung cancer", "result": "12 ^a cycles"}, {"measurement": "Number of cycles, patient with stable disease", "setting": "solid tumors; 17 mg/m^2/24 h, ovarian cancer", "result": "11 ^a cycles"}, {"measurement": "patients with prolonged stable disease", "setting": "solid tumors; 17 mg/m^2/24 h, part 2", "result": "four"}, {"measurement": "objective tumor response (RECIST)", "setting": "solid tumors; all patients", "result": "no objective tumor responses; also recorded: no partial or complete responses"}, {"measurement": "dose recovered in urine as unchanged drug", "setting": "[3]", "result": "less than 4%"}, {"measurement": "proliferation", "setting": "KB-3-1 (cervical cancer)", "result": "inhibits proliferation"}, {"measurement": "spindle pole separation", "setting": "[4]", "result": "inhibits spindle pole separation"}]}
{"smiles": "CC(=O)O[C@H]1C(=O)[C@@]2(C)[C@H]([C@H](OC(=O)c3ccccc3)[C@]3(O)C[C@H](OC(=O)[C@H](O)[C@@H](NC(=O)c4ccccc4)c4ccccc4)C(C)=C1C3(C)C)[C@]1(OC(C)=O)CO[C@@H]1C[C@@H]2O", "note": "[paclitaxel, reference compound]", "values": [{"measurement": "growth of xenograft tumors", "setting": "xenograft tumors", "result": "inhibited to a similar degree"}]}
